Activity, Drug uptake and Ratio data for two compounds are collected here from ChEMBL document CHEMBL1938298, “Synthesis and characterization of [¹²⁵I]2-iodo N-[(S)-{(S)-1-methylpiperidin-2-yl}(phenyl)methyl]3-trifluoromethyl-benzamide as novel imaging probe for glycine transporter 1” (Bioorg Med Chem, 2011).

Data set [1] concerns the target T1, Sodium- and chloride-dependent glycine transporter 1 (Rattus norvegicus) (UniProt P28572).
T1 sequence (whole entry): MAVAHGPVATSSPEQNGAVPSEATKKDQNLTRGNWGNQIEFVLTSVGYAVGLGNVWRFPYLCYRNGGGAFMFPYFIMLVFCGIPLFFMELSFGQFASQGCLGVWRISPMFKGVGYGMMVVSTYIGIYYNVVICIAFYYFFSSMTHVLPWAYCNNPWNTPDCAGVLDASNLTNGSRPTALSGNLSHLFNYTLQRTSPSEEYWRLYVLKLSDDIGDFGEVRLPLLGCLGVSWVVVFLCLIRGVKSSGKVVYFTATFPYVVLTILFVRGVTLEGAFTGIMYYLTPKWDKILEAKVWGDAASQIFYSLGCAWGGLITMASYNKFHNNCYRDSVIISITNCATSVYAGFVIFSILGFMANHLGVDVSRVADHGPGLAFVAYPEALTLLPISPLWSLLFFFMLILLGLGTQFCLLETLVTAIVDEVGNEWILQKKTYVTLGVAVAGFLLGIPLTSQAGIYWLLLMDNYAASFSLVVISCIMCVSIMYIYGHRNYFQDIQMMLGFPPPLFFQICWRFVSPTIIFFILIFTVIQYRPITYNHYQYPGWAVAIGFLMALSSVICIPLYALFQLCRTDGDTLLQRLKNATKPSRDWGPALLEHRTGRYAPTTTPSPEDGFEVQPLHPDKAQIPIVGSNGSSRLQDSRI
Kind of data set: Binding affinity to GlyT1 in rat brain medullary region at 0.03 to 0.04 nM preincubated for 20 mins in binding buffer before compound addition measured after 30 mins by autoradiography in presence of 1 mM GlyT1 substrate glycine relative to control. The format is tissue-based. To be noted: tested as the 125I-labelled form. The essentials:
(§1)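 Rat brain sagittal sections (20 µm) preincubated 20 min at 25 °C in Tris-HCl buffer pH 7.5 (NaCl, KCl, MgCl2, CaCl2), then 30 min at 25 °C with [125I] tracer (100 kBq, 0.03–0.04 nM) plus competitor (10 µM; glycine 1 or 10 mM). Cold washes, imaging plate 3 days, ROI PSL minus background per mm². % control from ≥triplicate slices, three rats.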

Data set [2] has as its target T1, Sodium- and chloride-dependent glycine transporter 1 (Rattus norvegicus). As to the kind of experiment: Binding affinity to GlyT1 in rat brain midbrain at 0.03 to 0.04 nM preincubated for 20 mins in binding buffer before compound addition measured after 30 mins by autoradiography relative to control. Format: tissue-based. To be noted: tested as the 125I-labelled form.

Data set [3] has the same target. As to the kind of experiment: Binding affinity to GlyT1 in rat brain cerebellum at 0.03 to 0.04 nM preincubated for 20 mins in binding buffer before compound addition measured after 30 mins by autoradiography in presence of GlyT1 inhibitor N-Me-SSR504734 relative to control. The format is tissue-based. To be noted: tested as the 125I-labelled form. Summed up:
as §1

The subject of data set [4] is Mus musculus. Kind of data set: In vivo binding affinity to GlyT1 in ddY mouse brain thalamus at 33.3 kBq, iv after 60 mins in presence of SSR504734 2 mg/kg, iv administered 15 mins prior to compound administration relative to control. To be noted: tested as the 125I-labelled form. The format is functional, organism-based. On the set-up: dose 2 mg/kg.
Data set [5] has as its target T1, Sodium- and chloride-dependent glycine transporter 1 (Rattus norvegicus). As to the kind of experiment: Binding affinity to GlyT1 in rat brain striatum at 0.03 to 0.04 nM preincubated for 20 mins in binding buffer before compound addition measured after 30 mins by autoradiography in presence of 0.01 mM GlyT2 inhibitor ORG25543 relative to control. Format: tissue-based. To be noted: tested as the 125I-labelled form.

For data set [6], the system named is Mus musculus. Kind of data set: In vivo binding affinity to GlyT1 in ddY mouse brain hippocampus at 33.3 kBq, iv after 30 mins in presence of SSR504734 2 mg/kg, iv administered 15 mins prior to compound administration relative to control. To be noted: tested as the 125I-labelled form. On the set-up: dose 2 mg/kg. Format: functional, organism-based. Summed up:
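Blocking study in male ddY mice (6 weeks, 30–35 g). The blocker (2 mg/kg in 30% DMSO/saline) was injected i.v. 15 min before about 33.3 kBq [125I]tracer i.v.; mice were killed at 30 or 60 min. Brains were divided into cortex, corpus callosum, hippocampus, thalamus, midbrain, medulla and cerebellum, weighed and gamma-counted as % dose/g. Values are mean ± SD, n = 5–6, compared to control by Kruskal–Wallis with Dunn's post-test.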

Data set [7] has as its target T1, Sodium- and chloride-dependent glycine transporter 1 (Rattus norvegicus). As to the kind of experiment: Binding affinity to GlyT1 in rat brain cerebellum at 0.03 to 0.04 nM preincubated for 20 mins in binding buffer before compound addition measured after 30 mins by autoradiography in presence of 0.01 mM GlyT1 inhibitor SSR504734 relative to control. The format is tissue-based. To be noted: tested as the 125I-labelled form. The essentials:
as §1

Data set [8] has as its system Mus musculus. Kind of data set: In vivo binding affinity to GlyT1 in ddY mouse brain hippocampus at 33.3 kBq, iv after 60 mins in presence of N-Me-SSR504734 2 mg/kg, iv administered 15 mins prior to compound administration relative to control. Format: functional, organism-based. On the set-up: dose 2 mg/kg. To be noted: tested as the 125I-labelled form. The essentials:
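Male ddY mice (6 W, 30–35 g) were given blocker 2 mg/kg iv in 30% DMSO/saline 15 min before [125I] tracer (ca. 33.3 kBq, 0.1 mL, tail vein). Killed 60 min after tracer injection. Brain dissected into regions including hippocampus, weighed and gamma counted, giving % dose/g and region-to-blood ratio versus control. Mean ± SD, n = 5–6; Kruskal–Wallis with Dunn's post-test.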

The test system of the next data set is Heart. Kind of data set: Drug uptake in ddY mouse heart at 11.1 kBq, iv after 30 min by gamma counting. The format is ADME, organism-based. To be noted: in vivo, 0.5 h. Summed up: (§2)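 Male ddY mice (6 weeks, 30–35 g) received about 11.1 kBq [125I]tracer in 0.1 mL i.v. via tail vein. Killed at set times, organs dissected and weighed, radioactivity gamma counted. Reported as % injected dose/g tissue, mean ± SD, n = 5–6.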

Data set [9] deals with Kidney. Kind of data set: Drug uptake in ddY mouse kidney at 11.1 kBq, iv after 60 min by gamma counting. The format is ADME, organism-based. To be noted: in vivo, 1 h. Summed up:
(§3)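 Male ddY mice (6 weeks, 30–35 g) were given about 11.1 kBq of [125I]tracer in 0.1 mL i.v. via the tail vein. At each time point the animals were killed and organs dissected, weighed and gamma-counted. Uptake is expressed as % injected dose per gram of tissue, mean ± SD, n = 5–6.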

For data set [10], the system named is Mus musculus. Kind of data set: In vivo binding affinity to GlyT1 in ddY mouse brain midbrain at 33.3 kBq, iv after 60 mins in presence of N-Me-SSR504734 2 mg/kg, iv administered 15 mins prior to compound administration relative to control. Format: functional.
The subject of data set [11] is Intestine. As to the kind of experiment: Drug uptake in ddY mouse intestine at 11.1 kBq, iv after 180 min by gamma counting. The format is ADME, organism-based. To be noted: in vivo, 3 h. The essentials: as §2
In another data set the test system is Nucleic Acid. As to the kind of experiment: Ratio of drug level in brain to blood in ddY mouse at 11.1 kBq, iv after 60 min by gamma counting. The format is ADME, organism-based. To be noted: 1 h.
The subject of data set [12] is Mus musculus. Kind of data set: In vivo binding affinity to GlyT1 in ddY mouse brain midbrain at 33.3 kBq, iv after 60 mins in presence of nonradioactive compound 2 mg/kg, iv administered 15 mins prior to compound administration relative to control. Format: functional.
Data set [13] concerns Lung. Kind of data set: Drug uptake in ddY mouse lung at 11.1 kBq, iv after 15 min by gamma counting. Format: ADME, organism-based. To be noted: in vivo. Summed up: as §3
Data set [14] deals with Lung. As to the kind of experiment: Drug uptake in ddY mouse lung at 11.1 kBq, iv after 180 min by gamma counting. To be noted: in vivo, 3 h. Format: ADME, organism-based. The essentials:
as §3

For data set [15], the system named is Kidney. As to the kind of experiment: Drug uptake in ddY mouse kidney at 11.1 kBq, iv after 180 min by gamma counting. Format: ADME, organism-based. To be noted: in vivo, 3 h. The essentials:
as §3

The test system of data set [16] is Intestine. As to the kind of experiment: Drug uptake in ddY mouse intestine at 11.1 kBq, iv after 60 min by gamma counting. To be noted: in vivo, 1 h. The format is ADME, organism-based. Summed up: as §2

Active and inactive are the calls of the source. The rule behind the calls is not given here.

Turning to `CN1CCCC[C@H]1[C@@H](NC(=O)c1cccc(C(F)(F)F)c1I)c1ccccc1`, the Activity came out at 104% in data set [1], 28.9% in data set [3], 104% in data set [5] and 27.7% in data set [7]. Moreover, the outcome (in data set [2]; with Mus musculus [8]) was Active. Besides, the result with Mus musculus [4] and in the data set with Mus musculus [6] was inactive.

Regarding `CN1CCCC[C@H]1[C@@H](NC(=O)c1cccc(C(F)(F)F)c1[125I])c1ccccc1`, the Drug uptake in the data set on Heart was determined as 3.95 % ID/g; in the data set on Kidney [9] it was 8.27 % ID/g; in the data set on Intestine [11], 17.13 % ID/g; with Lung [13], 15.24 % ID/g; in the data set on Lung [14], 9.34 % ID/g; with Kidney [15], 6.97 % ID/g. The Drug uptake in the data set on Intestine [16] was 9.59 % ID/g. In addition, the Activity in the data set on Mus musculus [10] is on record as 48%; with Mus musculus [12], 51%. Also, the Ratio in the data set on Nucleic Acid is 2.32.
